Bioassay records: PubChem BioAssay, The Scripps Research Institute Molecular Screening Center
Hits are enriched below; roughly 2.3% of the tested compounds scored in any of these assays.
ADAM10 inh: ADAM10 inhibition, QFRET primary screen; recombinant ADAM10, EDANS/DABCYL FRET peptide cleavage, 3 h; inhibition, % at 7 µM; hit rate 0.62% among 370,000; AID 720582;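 active = inhibition above a per-campaign cutoff equal to the mean of compounds falling between control-based bounds plus 3 SD, cut at about 20% in these data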;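 note: 0% = DMSO wells while the 100% control is not disclosed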
DDE Tn7 FP inh: disrupts Tn7 cyclic peptide binding to fibrin D-Dimer-E complex. P02675. FP displacement of FITC-Tn7 peptide from fibrin DD(E); 0% = median of compound wells per plate. inhibition, % at 8.3 µM. hit rate 0.13% among 370,000. AID 720508;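 active = inhibition above the mean of compounds falling within the control limits plus 3 SD of them, cut at about 14% in these data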;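 note: 0% = plate median of compound wells and 100% = 10 µM Aha-Tn7 peptide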
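Assay system: Fibrin-DD(E) protein isolated from polymerized human fibrin clots; read-out basis: percent inhibition; medium: Tris/NaCl/CaCl2 buffer, pH 7.8; signal: FP measurement; incubation: 10 min plus 3 h, room temperature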
PLCb3 inh: blocks human PLC-beta3 enzyme activity; hit rate 0.18% among 370,000; inhibition, % at 12.2 µM; Q01970; Purified PLC-beta3, fluorogenic substrate, fluorescence; in the data active = inhibition above about 11%;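 note: 0% = median of compound wells on plate and 100% = full blocker control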
PLCg1 inh: blocks human PLC-gamma1 enzyme activity; P19174; purified PLC-gamma1, fluorogenic substrate, fluorescence; inhibition, % at 12.2 µM; hit rate 0.84% among 370,000; AID 720700; in the data active = inhibition above about 9.5%
DDE Tn6 FP inh: inhibitors of Tn6 peptide binding to human fibrin DD(E); Fibrin DD(E) TRITC-Tn6 fluorescence polarization displacement; P02675; hit rate 0.21% among 370,000; inhibition, % at 8.3 µM;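 active = inhibition above a per-campaign cutoff: mean of compounds within control limits plus 3 SD, cut at about 15% in these data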;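 note: 0% = median of all compound wells on the plate and 100% = blocking peptide control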
ADAM17 inh: ADAM17 inhibition, QFRET primary screen; AID 720648; inhibition, % at 6.95 µM; recombinant ADAM17, EDANS/DABCYL FRET peptide cleavage; hit rate 0.83% among 370,000;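 active = inhibition above the mean of compounds lying between control limits plus 3 SD, set per campaign, cut at about 8.5% in these data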;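 note: 0% = DMSO-only wells as the low control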
Target sequence (P78536 215-824 limits assumed): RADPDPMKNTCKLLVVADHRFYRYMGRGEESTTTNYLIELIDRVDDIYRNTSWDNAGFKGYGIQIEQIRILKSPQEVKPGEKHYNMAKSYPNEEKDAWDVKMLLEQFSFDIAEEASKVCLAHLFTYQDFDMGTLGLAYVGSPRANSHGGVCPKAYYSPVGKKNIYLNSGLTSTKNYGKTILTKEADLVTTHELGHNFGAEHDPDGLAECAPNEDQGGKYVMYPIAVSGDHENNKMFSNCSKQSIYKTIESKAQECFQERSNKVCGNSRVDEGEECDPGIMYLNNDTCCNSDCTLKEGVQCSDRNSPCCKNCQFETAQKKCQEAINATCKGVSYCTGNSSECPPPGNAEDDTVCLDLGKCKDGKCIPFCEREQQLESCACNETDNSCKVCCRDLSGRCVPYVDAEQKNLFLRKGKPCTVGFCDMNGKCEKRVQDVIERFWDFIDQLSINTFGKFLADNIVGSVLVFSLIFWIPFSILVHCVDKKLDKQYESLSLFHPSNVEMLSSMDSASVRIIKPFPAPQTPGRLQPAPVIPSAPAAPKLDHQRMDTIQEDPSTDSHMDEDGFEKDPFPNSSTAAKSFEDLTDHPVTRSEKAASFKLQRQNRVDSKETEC
ADAM10 confirm: human ADAM10 inhibition, confirmation. AID 743208. ADAM10 QFRET peptide cleavage, EDANS fluorescence. shares compounds with ADAM10 inh. hit rate 1% among 2,100. inhibition, % at 6.95 µM;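 active = inhibition above about 20% chosen separately for each screening run, limit read from the data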;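 note: 0% = DMSO wells and 100% = marimastat wells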
ADAM17 counter: inhibits human ADAM17 in ADAM10 exosite counter-screen | shares compounds with ADAM10 inh | ADAM17 QFRET peptide cleavage, EDANS fluorescence | inhibition, % at 6.95 µM | hit rate 0.5% among 2,100;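 active = mean triplicate inhibition above the solvent-only control wells' mean plus 3 SD, cut at about 12% in these data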;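 note: 0% = DMSO wells and 100% = marimastat wells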
Active calls of the source: *.

How did COc1ccc(C)cc1NS(=O)(=O)c1ccc(NC(=O)CN(c2cc([N+](=O)[O-])ccc2C)S(C)(=O)=O)cc1 do in these assays?
ADAM10 inh: 23*; DDE Tn7 FP inh: -1; PLCb3 inh: 5; PLCg1 inh: 2; DDE Tn6 FP inh: -9; ADAM17 inh: 9.1*; ADAM10 confirm: 5; ADAM17 counter: 1

How did Cc1cc(OC(C)CCN2CCC(C(O)(c3ccccc3)c3ccccc3)CC2)ccc1Br (centres undefined) do in these assays?
ADAM10 inh: 9; DDE Tn7 FP inh: -3; PLCb3 inh: 2; PLCg1 inh: 5; DDE Tn6 FP inh: -7; ADAM17 inh: 4

Results for O=C(OC12CCCN(C1)/C(=C/c1ccc(Cl)cc1)C2)c1ccc(Cl)cc1 (centres undefined) ?
ADAM10 inh: -13; DDE Tn7 FP inh: -5; PLCb3 inh: 1; PLCg1 inh: 0; DDE Tn6 FP inh: 1; ADAM17 inh: 0

How did CN(CCc1ccccn1)C(=O)c1cc2ccccn2n1 do in these assays?
ADAM10 inh: -13; DDE Tn7 FP inh: 4; PLCb3 inh: -5; PLCg1 inh: -2; DDE Tn6 FP inh: 2; ADAM17 inh: -1

What do the screens show for `O=C1C=C(NCc2ccncc2)CC(c2ccccc2)C1` (centres undefined)?
ADAM10 inh: -12; DDE Tn7 FP inh: 6; PLCb3 inh: -21; PLCg1 inh: -18; DDE Tn6 FP inh: 2; ADAM17 inh: -13

What do the screens show for `Cc1ccccc1-c1cccc2c3c([nH]c12)[C@@H]1C[C@H]2[C@@H](CN1CC3)[C@H](C)ON2C`?
ADAM10 inh: -16; DDE Tn7 FP inh: 5; PLCb3 inh: -115; PLCg1 inh: -82; DDE Tn6 FP inh: -5; ADAM17 inh: -4

How did Nc1ccc(S(=O)(=O)Nc2nccs2)cc1N=Nc1ccccc1[N+](=O)[O-] do in these assays?
ADAM10 inh: 22*; DDE Tn7 FP inh: 7; PLCb3 inh: -5; PLCg1 inh: 4; DDE Tn6 FP inh: -12; ADAM17 inh: -2; ADAM10 confirm: 3; ADAM17 counter: 0

How did CC(C)C(=O)NC(c1ccccc1)c1cc([N+](=O)[O-])c2cccnc2c1O (centres undefined) do in these assays?
ADAM10 inh: 20*; DDE Tn7 FP inh: -5; PLCb3 inh: 6; PLCg1 inh: 5; DDE Tn6 FP inh: 4; ADAM17 inh: 8; ADAM10 confirm: 10; ADAM17 counter: 4

Results for Cc1ccc(S(=O)(=O)Nc2ccc3c(c2)C(=O)N([C@@H](C)CO)C[C@@H](C)[C@@H](CN(C)S(=O)(=O)c2ccccc2)OCCCC[C@H](C)O3)cc1 ?
ADAM10 inh: 23*; DDE Tn7 FP inh: -3; PLCb3 inh: 4; PLCg1 inh: 3; DDE Tn6 FP inh: -5; ADAM17 inh: 8; ADAM10 confirm: 7; ADAM17 counter: 2

Results for Cc1ccc(C(C)C)c(OCC(O)CN2CCOCC2)c1 (centres undefined) ?
ADAM10 inh: 4; DDE Tn7 FP inh: -4; PLCb3 inh: 4; PLCg1 inh: 2; DDE Tn6 FP inh: 3; ADAM17 inh: 0

How did O=C(COC(=O)C1CCN(c2ccc(C(F)(F)F)cn2)CC1)Nc1ccc(Cl)cc1 do in these assays?
ADAM10 inh: 27*; DDE Tn7 FP inh: -2; PLCb3 inh: -17; PLCg1 inh: -5; DDE Tn6 FP inh: -3; ADAM17 inh: 7; ADAM10 confirm: 9; ADAM17 counter: 4

How did COc1ccccc1-n1c(SCC(=O)Nc2ccccc2C)nc(O)cc1=O do in these assays?
ADAM10 inh: 13; DDE Tn7 FP inh: 4; PLCb3 inh: -2; PLCg1 inh: 0; DDE Tn6 FP inh: -1; ADAM17 inh: 0
